Measurements as given in the EternaBench riboswitch data.

Tested on: MS2 coat protein
Experiment: apparent Kd, MS2 coat protein; higher = weaker binding; RNA-MaP array; FMN 200 µM where present
Summary of the method: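 In 100 mM Tris-HCl pH 7.5, 80 mM KCl, 4 mM MgCl2, BSA, DTT, yeast tRNA and Tween-20, SNAP-549-labelled MS2 coat protein was titrated from 0.7 or 1.5 nM, doubling to 3 µM, over designs transcribed by stalled E. coli RNA polymerase on Illumina sequencing-chip clusters. This was done first without ligand, then with ligand held constant. After green signal was normalised to red-channel RNA signal and control-cluster median Fmax, the apparent Kd was taken as the median of filtered per-cluster binding-curve fits.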

[1] = designed as: OFF switch for flavin mononucleotide, no ligand
[2] = ligand present: flavin mononucleotide, designed as: OFF switch for flavin mononucleotide
[3] = designed as: ON switch for flavin mononucleotide, no ligand
[4] = ligand present: flavin mononucleotide, designed as: ON switch for flavin mononucleotide

| Sequence | apparent Kd [1] [nM] | apparent Kd [2] [nM] | apparent Kd [3] [nM] | apparent Kd [4] [nM] |
| --- | --- | --- | --- | --- |
| UAUGUAUUCGUAGGAUAUCCGUCGCCACCGUGUGGAGAAGGACGAACAUGAGGAUCACCCAUGUAUCAUGGUGUAGACAAUUUU | 77 | 135 |  |  |
| GUCUUAUUACAGAAGGUGUUUUACAUGAGGAUCACCCAUGUUUUAAUGUUUAAAUUUGAUAUUUACAAGGAUAUGUACUAAUCU |  |  | 27.7 | 19.4 |
| CCCAGGUCAUCUCCCGGGAACAACAUGAGGAUCACCCAUGUCUAGGAUAUCCACCAGUCAAUAAAGGAGAAGGAGACGGUGGUU | 29.3 | 31.9 |  |  |
| AAUGUUGUUGUGAGGAUAUCGUAGUUAUUUUGAAACGAGAAGGCACAUGAGGAUCACCCAUGUUUGUUGAUGGU | 22.9 | 47.9 |  |  |
| GCGUUGUUGUAGAAGGUACAUGAAUACUUUUAUUACCUCAAGUAACAUGAGGAUCACCCAUGUAGUAAGGAUAUACAUGAACGC |  |  | 35.1 | 24.3 |
| UCAGGAGUCACAGGAUAUCCGGCGUAGCACACAGGAGAAGGGUGAUCACGAGCACAUGAGGAUCACCCAUGUGACAUUUGUGAG |  |  | 40.4 | 50.7 |
| UGACAUAUAUAGAAGGGUAGUAGGGUAUUACAUGAGGAUCACCCAUGUAUUAUAGGAUAUGUAUAAAGUUAUUAUUCAAGUAAA | 15.8 | 13 |  |  |
| UGGUACUAGGGAGGAUAUGGGAAGAUACAUGAGGAUCACCCAUGUUUAAGAAUGCCGAGAGCCAACUAGAAGGCCCUAGUACCU |  |  | 120 | 16.7 |
| AUCCUGCGAGGAUAUACAUAGUUUUUUUCGUUUUGACUCGAACAUGAGGAUCACCCAUGUAGAAGGUGCUUCAC | 59.5 | 56 |  |  |
| AGCCUAGCAGGAUAUGCUCAAGAUUACAUGAGGAUCACCCAUGUGACUGGUUGUUGUCUUGCAGAAGGGCUAGGGA | 20.6 | 46.8 |  |  |
| GGACGUCUCAUUUACAUGAGGAUCACCCAUGUCGAUAGACAUGAGGAUAUGGAUCCGAAUCGGAUCCAGAAGGCAUGGACGUCC |  |  | 1130 | 63.4 |
| UUUAUGUCAGGAUAUUCGGAUAGGAAAACGAAAACCUAUCCGAAGAAGGGACAUGAGGAUCACCCAUGUAAAAA | 217 | 151 |  |  |
| GGGUGCCCUGCAGAAGCGACAUGAGGAUCACCCAUGUAACGUAGAAGGGCCCGGAACUAAGGUGGGCAGGAUAUACUGUUAGGU | 6.76 |  |  |  |
| CGUUCACAUGAGGAUCACCCAUGUCAGAUUUGGUCAGGAUAUGGUCGGCUUCCGCUAUUGCCAGAAGGGACUGUUG |  |  | 30.5 | 23.9 |
| AAGGUGUUAGGAUAUCGAAGGUUGUGGCAGGCGGGAAUUUGCGAGAAGGAACAUGAGGAUCACCCAUGUAAAAU | 24.4 | 25.8 |  |  |
| AAUAAACUCACAGGAUAUAGCAGAGGUCACGUGAACUUACAGGCGACGAUGCUAGAAGGGUGACCACAUGAGGAUCACCCAUGU |  |  | 862 | 135 |
| UUUAUAAAUUAGAAGGCGUGAUGAAUUACAAUAGACAUGAGGAUCACCCAUGUGUAUUCAUGUCAUGAGGAUAUAGUCAUAUAU |  |  | 47.2 | 19.4 |
| ACCUCACAUGAGGAUCACCCAUGUUAGGAUAUCUCGAUGCUCCGCGGGCGGGAGCAUCAGAGAAGGAACGUGCA | 20.1 | 21.8 |  |  |
| UCCUUGUCCUGAGGAUAUCCGUGGUUACCGAAAGGAGAAGGCAGGACAUGAGGAUCACCCAUGUACCCAGAAAACGUGCAGAGA | 59.3 | 467 |  |  |
| UGUAUUAAUGGAGGAUAUCGAUAUCAAACAUGAGGAUCACCCAUGUUGAGGAUCACCCAUGUCCACGAGAAGGCUGGCGUACGU |  |  | 16.6 | 18.1 |
| GUCAGCUCGUGAGGAUAUACAUGUGCUGGAGACAGCACUAUUAAGUUCACAUGAGGAUCACCCAUGUAGAAGGCACGAGCUGAU | 15.9 | 20.8 |  |  |
| AAAUAACCUAGCAAAAUUUCCUCACAUGAGGAUCACCCAUGUAGAAGGCUGUCCUAAAAUAGGACAGAGGAUAUACGUGCUAGG | 6.82 | 107 |  |  |
| AUAAGCUCGUCAGGAUAUGCGACACUGUUUCGGCAGUGUGGUAUGAUCACAUGAGGAUCACCCAUGUAGAAGGGACGAGCUUAU | 6.09 | 11.7 |  |  |
| AAAAGGUGAGGAUAUACAUGAGGAUCACCCAUGUAGAAAGGAAGUGUAAAAAAAAAGUGUAGAAGGCAUCAUGA | 58.7 | 60.6 |  |  |
| UAACAGUUAGGAUAUACCAGGGUAUCCUCGCGGCGCCGAAAACAUGAGGAUCACCCAUGUAGAAGGAACCGUUU | 65 | 19.6 |  |  |
| AUCGGGAGAGGAUAUACAUGAGGAUCACCCAUGUUGGGAACAUCGGUUUGUUAGUUUCGUAGAAGGCUCGGGCG | 45.5 | 59.6 |  |  |
| CAAUGCCUGUCGAUGCUCGACAUGAGGAUCACCCAUGUAUAGCAGGAUAUGCAGAACUGACUCGUGCAGAAGGGCUAUACCUAA | 25.8 | 61.1 |  |  |
| GGACGUCACAUCUACAUGAGGAUCACCCAUGUCAAAAGACAUGAGGAUAUGCUUCCUAAUUGGAAGCAGAAGGCAUGGACGUCC |  |  | 1210 | 67.5 |

| Sequence | apparent Kd [1] [nM] | apparent Kd [2] [nM] | apparent Kd [3] [nM] | apparent Kd [4] [nM] |
| --- | --- | --- | --- | --- |
| AAUAGUUCCGAGGAUAUAUCUCCACCGUGGGUGGUAGAAGGCGGGACAUGAGGAUCACCCAUGUACAAAUUCUC | 75.2 | 98.1 |  |  |
| GUGGCACAUGAGGAUCACCCAUGUAGGUAGAACAUAGGAUAUCACCAACAAAAUACCUGGUGAGAAGGAUGAUGCC |  |  | 166 | 59.8 |
| CUUAGACAUGAGGAUCACCCAUGUGAGGAUAUGAUGCAGCAGUGGUCUACGCUGUGCAUCAGAAGGCACAUGUG | 80.7 | 14.2 |  |  |
| GUGUCGUCAGGAUAUCCUACAUAACUAUCGUUGUUACCAUUGGAGAAGGGACAUGAGGAUCACCCAUGUUUUCC | 19.3 | 19.7 |  |  |
| GUUUAGUGAGGAUAUGUGGCUUCGAUCGUGCGCGGUCGGCUACAGAAGGCACAUGAGGAUCACCCAUGUUCCUC | 37.1 | 506 |  |  |
| AGCUGUGGCCGAGGAUAUCACGAACCAUGGAAAACCAUGGAACUCAAACAUGAGGAUCACCCAUGUGAGAAGGCGGUCUCAGCA | 21.1 | 15.9 |  |  |
| UGUGUCAUCGAGAAGGCCUCAACAUGAGGAUCACCCAUGUUGUAAUAUGGGAGGAUAUCGAUGAUACAGCUACGUUUCGUAGCC |  |  | 18.4 | 5.67 |
| UAUUAUUGCAAGGAUAUGCUUUUUAUUUCUUUUGCAGAAGGUGCAACAUGAGGAUCACCCAUGUUUCCGGGUAU | 19.7 | 28.9 |  |  |
| AAAACCUCAUGAGGAUAUCCAACAUGAGGAUCACCCAUGUUAGUCUCAGUACUAGGUACUUGAGAGGAGAAGGCAUGCCAGGGC |  |  | 123 | 36.2 |
| AACAGACAUGAGGAUCACCCAUGUGAAAACGUACAAGGAUAUGUGUGGAAACCGUACUAUACAGAAGGUGUCUGUC |  |  | 41.3 | 72.5 |
| GGAAAUCAUGUAGGAUAUGCAUGGCGAAGCUACGCAGAAGGACAUGAGGAUCACCCAUGUUAUAGCGUCCGAGAAAGGAUGCAA | 111 | 167 |  |  |
| UGCUAGUCAGGAUAUACGUACAUGUCAUUAGACGUGAAGGGACAUGAGGAUCACCCAUGUAGAAGGGACUAGCU | 42.4 | 149 |  |  |
| CGCUAGUCAGGAUAUACGAACAUGUCAAAAGACGUGAAGGGACAUGAGGAUCACCCAUGUAGAAGGGACUAGCG | 36.8 | 206 |  |  |
| CCUUUCGGUGUCAGGAUAUACUGCGCCUGGCGCAAGUAGAAGGGACAUGAGGAUCACCCAUGUAGCGGGACCGA | 73.7 | 81.9 |  |  |
| GUGCGACAUGAGGAUCACCCAUGUGAGGAUAUCCCGGGCCGGGCUUUUGCCCGGCCCGGGAGAAGGCGCGUCGU | 68.4 | 70.7 |  |  |
| GGGUACAUCGGAGGAUAUCAUGUAAAUACAUGAGGAUCACCCAUGUUGAUGGAGACAUCGGAGAUUGAGAAGGCCGAUGUACCG |  |  | 41.9 | 6.03 |
| AGAUGUGAACAUGAGGAUCACCCAUGUGACUAGGUAUAUUUCAGAAGGCAUUUAUAGAGAUUAUAUGAGGAUAUGAAGUUUUAA |  |  | 12.7 | 6.59 |
| AGACCGCUACGCCGGUUUGACGCACAGGAUAUGCGGUUACAUGAGGAUCACCCAUGUGGCCAUGAGUAGAAGGGUGGUUCGUCC |  |  | 49.9 | 39.1 |
| CAAUUUAUAACAGGAUAUGUAUUACAAUAGUUAAUAGAAGGGUUUAAUACAUGAGGAUCACCCAUGUCAUGUGUCAUAAUUACC | 33.5 | 28.8 |  |  |
| ACCAGUGACACAGGAUAUCCGUGCAUGUAGCACGGAGAAGGGUGUUCCAAUCAACUCACAUGAGGAUCACCCAUGUGCUACUUG |  |  | 176 | 59.8 |
| UGUCGGAGCAGAGGAUAUUACAUGAGGAUCACCCAUGUAUGAACCAAUUGCUGGAAACAGCAAUGUAAGAAGGCUGCUCCGACA | 5.04 | 9.44 |  |  |
| GGAAAACAUGAGGAUCACCCAUGUGAGGAUAUCGAUGUCCAGGGCCUGGUGCGGGACUCGAGAAGGCACUGGGA | 62.9 | 126 |  |  |
| GUGGGUGAUGGAGGAUAUGACGACGGGUUUUACAUGAGGAUCACCCAUGUGGCGUUCCGCAAAAGUCAGAAGGCCAGGUAUACU |  |  | 332 | 40.6 |
| UUCGCUAAGGUGUAGCGAGACAUGCAAGAAGGGUGAAGAACAUGAGGAUCACCCAUGUAAUCCUUACAGGAUAUUGAUUGACGA |  |  | 307 | 181 |
| GGUUACAAGUAAGGAUAUGCAUAUGAAACAUAUGCAGAAGGUACAUGAGGAUCACCCAUGUUAUUGCAAAGCGAAUAAGUAACC | 15.6 | 20.9 |  |  |
| CCAUAUAACUGAGGAUAUGAUCACCACUAACAUUCAGAAGGCAGACAUGAGGAUCACCCAUGUGAUUUCUCAAUAUUAUACAUC | 572 | 363 |  |  |
| GGAUGACAAAGUCAUCCUAUUCGAACAUGAGGAUCACCCAUGUAGGAUAUGCAACUCAAAGAGUUGCAGAAGGACAUGUGCUUU | 34.7 | 166 |  |  |
